According to ChEMBL document CHEMBL4340532, “Design, synthesis, and biological evaluation of novel 2'-deoxy-2'-fluoro-2'-C-methyl 8-azanebularine derivatives as potent anti-HBV agents” (Bioorg Med Chem Lett, 2019):

Key:
Hepatitis B virus [1] = experiment: Antiviral activity against lamivudine-resistant Hepatitis B virus harboring L180M/M204V mutant infected in human HepG2.2.15 cells assessed as inhibition of extracellular HBV DNA replication at 10 uM supplemented with fresh medium containing compound every 3 days for 6 days measured post-last dose by FQ-PCR analysis relative to control; type: functional
Procedure, shortened: (§1)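 Lamivudine-resistant cell line transfected with the L180M/M204V mutant, exposed to 10, 20 or 40 µM for 3, 6 or 9 days. Intracellular and extracellular HBV DNA levels measured.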

Hepatitis B virus [2] = experiment: Antiviral activity against lamivudine-resistant Hepatitis B virus harboring L180M/M204V mutant infected in human HepG2.2.15 cells assessed as inhibition of extracellular HBV DNA replication at 20 uM supplemented with fresh medium containing compound every 3 days for 9 days measured post-last dose by FQ-PCR analysis relative to control; type: functional; procedure, shortened: as §1
Hepatitis B virus [3] = experiment: Antiviral activity against lamivudine-resistant Hepatitis B virus harboring L180M/M204V mutant infected in human HepG2.2.15 cells assessed as inhibition of intracellular HBV DNA replication at 10 uM measured on day 3 by FQ-PCR analysis relative to control; type: functional; conditions: HepG2.2.15, 72 h; procedure, shortened: as §1
[4] = system: HepG2 cells (Homo sapiens); experiment: Cytotoxicity against human HepG2 cells at 40 uM supplemented with fresh medium containing compound every 3 days for 9 days measured post-last dose
Hepatitis B virus [5] = experiment: Antiviral activity against Hepatitis B virus infected in human HepG2.2.15 cells assessed as inhibition of extracellular HBV DNA replication at 10 uM measured on day 3 by FQ-PCR analysis relative to control; type: functional; conditions: HepG2.2.15, 72 h
Procedure, shortened: (§2)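 HepG2.2.15 cultures were treated at 10, 20 or 40 µM for 3, 6 and 9 days. Both intracellular and extracellular HBV DNA levels were then determined and compared with untreated cells.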

Hepatitis B virus [6] = experiment: Antiviral activity against Hepatitis B virus infected in human HepG2.2.15 cells assessed as inhibition of extracellular HBV DNA replication at 20 uM supplemented with fresh medium containing compound every 3 days for 9 days measured post-last dose by FQ-PCR analysis relative to control; type: functional; procedure, shortened: as §2
[7] = system: HepG2 cells (Homo sapiens); experiment: Cytotoxicity against human HepG2 cells at 40 uM supplemented with fresh medium containing compound every 3 days for 9 days measured post-last dose; remark: listed apart in the source
[8] = Cytotoxicity against human HepG2 cells after 3 days by MTT assay; type: cell-based
Procedure, shortened: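 HepG2 cells were exposed to compound for 3 or 9 days and viability was read by MTT assay. CC50 is the concentration causing 50% cytotoxicity. Results are mean ± SD of three experiments.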

Hepatitis B virus [9] = experiment: Antiviral activity against Hepatitis B virus infected in human HepG2.2.15 cells assessed as inhibition of intracellular HBV DNA replication at 40 uM measured on day 3 by FQ-PCR analysis relative to control; type: functional; conditions: HepG2.2.15, 72 h; procedure, shortened: as §2
Hepatitis B virus [10] = experiment: Antiviral activity against Hepatitis B virus infected in human HepG2.2.15 cells assessed as inhibition of extracellular HBV DNA replication at 20 uM measured on day 3 by FQ-PCR analysis relative to control; type: functional; conditions: HepG2.2.15, 72 h; procedure, shortened: as §2
Hepatitis B virus [11] = experiment: Antiviral activity against Hepatitis B virus infected in human HepG2.2.15 cells assessed as inhibition of intracellular HBV DNA replication at 20 uM measured on day 3 by FQ-PCR analysis relative to control; type: functional; conditions: HepG2.2.15, 72 h; procedure, shortened: as §2
Hepatitis B virus [12] = experiment: Antiviral activity against Hepatitis B virus infected in human HepG2.2.15 cells assessed as inhibition of HBeAg secretion at 20 uM supplemented with fresh medium containing compound every 3 days for 6 days and measured on day 9 by ELISA relative to control; type: functional
Procedure, shortened: (§3)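 HepG2.2.15 cells were exposed to compound for up to 9 days. The initial screen used 20 µM for 9 days, with lamivudine (20 µM) as positive control. Follow-up used 10, 20 or 40 µM sampled at days 3, 6 and 9. HBsAg and HBeAg were quantified in culture supernatant by ELISA and compared with a no-drug control. Results are mean ± SD of three experiments.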

Hepatitis B virus [13] = experiment: Antiviral activity against Hepatitis B virus infected in human HepG2.2.15 cells assessed as inhibition of intracellular HBV DNA replication at 10 uM measured on day 3 by FQ-PCR analysis relative to control; type: functional; conditions: HepG2.2.15, 72 h; procedure, shortened: as §2
Hepatitis B virus [14] = experiment: Antiviral activity against lamivudine-resistant Hepatitis B virus harboring L180M/M204V mutant infected in human HepG2.2.15 cells assessed as inhibition of intracellular HBV DNA replication at 10 uM supplemented with fresh medium containing compound every 3 days for 6 days measured post-last dose by FQ-PCR analysis relative to control; type: functional; procedure, shortened: as §1
Hepatitis B virus [15] = experiment: Antiviral activity against lamivudine-resistant Hepatitis B virus harboring L180M/M204V mutant infected in human HepG2.2.15 cells assessed as inhibition of intracellular HBV DNA replication at 20 uM supplemented with fresh medium containing compound every 3 days for 6 days measured post-last dose by FQ-PCR analysis relative to control; type: functional; procedure, shortened: as §1
Hepatitis B virus [16] = experiment: Antiviral activity against Hepatitis B virus infected in human HepG2.2.15 cells assessed as inhibition of intracellular HBV DNA replication at 10 uM supplemented with fresh medium containing compound every 3 days for 9 days measured post-last dose by FQ-PCR analysis relative to control; type: functional; procedure, shortened: as §2
Hepatitis B virus [17] = experiment: Antiviral activity against Hepatitis B virus infected in human HepG2.2.15 cells assessed as inhibition of HBsAg secretion at 20 uM supplemented with fresh medium containing compound every 3 days for 6 days and measured on day 9 by ELISA relative to control; type: functional; procedure, shortened: as §3
Hepatitis B virus [18] = experiment: Antiviral activity against Hepatitis B virus infected in human HepG2.2.15 cells assessed as inhibition of intracellular HBV DNA replication at 10 uM supplemented with fresh medium containing compound every 3 days for 6 days measured post-last dose by FQ-PCR analysis relative to control; type: functional; procedure, shortened: as §2
Hepatitis B virus [19] = experiment: Antiviral activity against lamivudine-resistant Hepatitis B virus harboring L180M/M204V mutant infected in human HepG2.2.15 cells assessed as inhibition of extracellular HBV DNA replication at 40 uM supplemented with fresh medium containing compound every 3 days for 6 days measured post-last dose by FQ-PCR analysis relative to control; type: functional; procedure, shortened: as §1
Hepatitis B virus [20] = experiment: Antiviral activity against Hepatitis B virus infected in human HepG2.2.15 cells assessed as inhibition of extracellular HBV DNA replication at 10 uM supplemented with fresh medium containing compound every 3 days for 6 days measured post-last dose by FQ-PCR analysis relative to control; type: functional; procedure, shortened: as §2
Hepatitis B virus [21] = experiment: Antiviral activity against lamivudine-resistant Hepatitis B virus harboring L180M/M204V mutant infected in human HepG2.2.15 cells assessed as inhibition of extracellular HBV DNA replication at 40 uM supplemented with fresh medium containing compound every 3 days for 9 days measured post-last dose by FQ-PCR analysis relative to control; type: functional; procedure, shortened: as §1
Hepatitis B virus [22] = experiment: Antiviral activity against lamivudine-resistant Hepatitis B virus harboring L180M/M204V mutant infected in human HepG2.2.15 cells assessed as inhibition of intracellular HBV DNA replication at 20 uM supplemented with fresh medium containing compound every 3 days for 9 days measured post-last dose by FQ-PCR analysis relative to control; type: functional; procedure, shortened: as §1
Hepatitis B virus [23] = experiment: Antiviral activity against lamivudine-resistant Hepatitis B virus harboring L180M/M204V mutant infected in human HepG2.2.15 cells assessed as inhibition of intracellular HBV DNA replication at 40 uM supplemented with fresh medium containing compound every 3 days for 6 days measured post-last dose by FQ-PCR analysis relative to control; type: functional; procedure, shortened: as §1

## C[C@@]1(F)[C@H](O)[C@@H](CO)O[C@H]1n1nnc2c(Nc3ccc(Cl)cc3F)ncnc21
Hepatitis B virus [1]
  inhibition (INH): 27.4%
Hepatitis B virus [2]
  inhibition (INH): 61.4%
Hepatitis B virus [3]
  inhibition at 10 µM: 5%
[4]
  inhibition (INH): 7.7%
Hepatitis B virus [5]
  inhibition at 10 µM: 18.4%
Hepatitis B virus [6]
  inhibition (INH): 65%
[7]
  inhibition (INH): 7.7%
[8]
  CC50 at 72 h: 409 µM
Hepatitis B virus [9]
  inhibition at 40 µM: 36.8%
Hepatitis B virus [10]
  inhibition at 20 µM: 24.5%
Hepatitis B virus [11]
  inhibition at 20 µM: 28.1%
Hepatitis B virus [12]
  inhibition (INH): 31.6%
Hepatitis B virus [13]
  inhibition at 10 µM: 14%
Hepatitis B virus [14]
  inhibition (INH): 22.8%
Hepatitis B virus [15]
  inhibition (INH): 41.6%
Hepatitis B virus [16]
  inhibition (INH): 44.2%
Hepatitis B virus [17]
  inhibition (INH): 39.7%
Hepatitis B virus [18]
  inhibition (INH): 31.8%
Hepatitis B virus [19]
  inhibition (INH): 61.1%
Hepatitis B virus [20]
  inhibition (INH): 31.1%
Hepatitis B virus [21]
  inhibition (INH): 83.6%
Hepatitis B virus [22]
  inhibition (INH): 65.2%
Hepatitis B virus [23]
  inhibition (INH): 66.3%
